Shown are actives, neighbours in structure and some others; about 6.9% of the full set was active somewhere.
FAK blocker: FAK kinase inhibitors, primary screen, biochemical | Focal adhesion kinase 1 (Homo sapiens), Q05397 | biochemical FAK kinase activity assay | inhibition, %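 (tested at 7 µM)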 | 97,000 compounds, 0.84% hits; in the data active = inhibition above about 19%
Target sequence (Q05397 whole entry, looked up): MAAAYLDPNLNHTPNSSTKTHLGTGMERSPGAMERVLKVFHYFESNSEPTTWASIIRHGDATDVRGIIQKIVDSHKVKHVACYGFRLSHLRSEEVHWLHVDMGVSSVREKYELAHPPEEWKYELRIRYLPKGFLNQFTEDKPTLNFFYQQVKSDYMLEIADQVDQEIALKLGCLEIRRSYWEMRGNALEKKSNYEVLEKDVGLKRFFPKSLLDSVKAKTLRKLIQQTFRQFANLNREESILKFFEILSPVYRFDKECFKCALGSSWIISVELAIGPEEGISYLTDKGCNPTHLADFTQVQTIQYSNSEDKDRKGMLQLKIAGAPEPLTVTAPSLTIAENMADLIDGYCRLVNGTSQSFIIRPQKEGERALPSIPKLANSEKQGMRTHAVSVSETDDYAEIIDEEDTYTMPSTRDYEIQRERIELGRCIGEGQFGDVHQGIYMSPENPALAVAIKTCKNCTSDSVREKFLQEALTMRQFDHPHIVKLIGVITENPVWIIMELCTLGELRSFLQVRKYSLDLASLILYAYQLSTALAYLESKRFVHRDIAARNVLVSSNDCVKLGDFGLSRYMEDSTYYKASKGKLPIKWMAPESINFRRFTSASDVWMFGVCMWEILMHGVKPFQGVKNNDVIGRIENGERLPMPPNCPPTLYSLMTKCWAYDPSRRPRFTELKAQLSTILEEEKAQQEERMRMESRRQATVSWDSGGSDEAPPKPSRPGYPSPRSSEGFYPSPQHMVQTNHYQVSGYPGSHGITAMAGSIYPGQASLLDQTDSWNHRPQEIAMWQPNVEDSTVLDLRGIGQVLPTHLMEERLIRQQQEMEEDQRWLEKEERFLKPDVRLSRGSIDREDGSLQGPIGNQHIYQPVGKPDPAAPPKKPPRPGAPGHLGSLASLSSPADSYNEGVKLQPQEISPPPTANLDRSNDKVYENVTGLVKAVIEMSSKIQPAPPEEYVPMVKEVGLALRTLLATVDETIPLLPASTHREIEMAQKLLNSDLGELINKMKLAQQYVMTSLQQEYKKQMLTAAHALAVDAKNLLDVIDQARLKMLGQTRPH
Ecoli tolC: growth inhibitors of E. coli tolC mutant, primary screen, strain BW25113 ΔtolC::kan, 384-well; OD615; growth inhibition, % at 10 µM (by protocol); 65,000 compounds, 2.2% hits; AID 573, 2007;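 active = growth inhibition at or above a cutoff equal to the mean over every tested compound plus 3 SD, cut at about 60% in these data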;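 note: growth measured after 20 h incubation at 37 °C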
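Test system: E. coli BW25113 ΔtolC::kan bacteria | Medium: Kanamycin-containing LB broth (50 µg/mL) | Dosing: One dose of 10 µM final | Times: 20 h incubation with compound, 37 °C | Detection: Optical density read at 615 nm | Read-out basis: Percent growth inhibition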
PostGolgi ctrl: growth inhibition of yeast control strain, primary screen, counter-screen for post-Golgi transport modulator project. 98,000 compounds, 5% hits. efflux-deficient yeast background strain, growth absorbance A615, 16 h. inhibition, % at 10 µM
Candida biofilm: clotrimazole potentiators killing Candida biofilms, primary screen, with clotrimazole, Alamar Blue; C. albicans biofilm + clotrimazole; inhibition, % at 6 µM; 85,000 compounds, 0.14% hits;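 active = inhibition above 20%; inactive = inhibition below 20%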;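 note: preformed 24 hr biofilms exposed to compound for 48 hr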
Pyk2 oligo antag: antagonists of Pyk2 self-association, primary screen, Q293 cells, FERM NanoBiT luminescence, HTS; Protein-tyrosine kinase 2-beta (Homo sapiens), Q14289; stronger effect = lower value; z-score (the deposit names both 25 µM and 10 µM); 99,000 compounds, 0.83% hits;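 active = Z-score of -3 or lower, scaled per plate to the spread of control and sample wells; inactive = z-score above -3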;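 note: negative z-score means lost luminescence so less FERM oligomerization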
PostGolgi yeast: phenotypic screen on post-Golgi transport, primary screen | inhibition, % at 10 µM | 98,000 compounds, 0.9% hits | post-Golgi transport phenotypic cell assay;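 note: yeast cells grown in 1536-well plates; yeast grown about 18 h at 30C before absorbance read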
Each line names hits and unclear results; the compound was inactive in the other large screens. Cut-off read from the data, not from the text of the source, unless noted: active = inhibition above about 30%; inactive = the rest.

Cc1ccc(C)c(N2CCN(C(=O)c3ccc(CS(=O)(=O)c4ccccc4C)o3)CC2)c1	PostGolgi ctrl 38
CCn1c2ccccc2c2cc(NC(C)=O)ccc21	Candida biofilm 44 (no result: Ecoli tolC)
Cc1nnc2n(-c3ccccc3)c(=O)c3c4c(sc3n12)CCCC4	none (no result: FAK blocker, PostGolgi ctrl, Candida biofilm, Pyk2 oligo antag, PostGolgi yeast)
O=C(C1CC1)N1CCN(C(c2ccccc2)c2ccccc2)CC1	Candida biofilm 41 (no result: Ecoli tolC)
COc1ccc(NC(=O)c2c(OC)cccc2OC)c(OC)c1	Pyk2 oligo antag -4.4
Cc1nn(C(C)(C)C)c(OC(=O)c2ccco2)c1Sc1ccccc1	PostGolgi ctrl 36 (no result: Ecoli tolC)
Cc1nn(C(C)(C)C)c(OC(=O)c2ccc(Br)o2)c1Sc1ccccc1	none (no result: Ecoli tolC)
COC(=O)c1ccccc1NC(=O)CN1CCN(C(=O)c2ccco2)CC1	none
CCN(C(=O)c1ccc(C(C)(C)C)cc1)c1nnc(Cn2nnc3ccccc32)s1	Ecoli tolC 62, PostGolgi ctrl 43
Cc1cc(C)c2c(CN3CCN(CCO)CC3)cc(=O)oc2c1	none
CC(C)n1c(=S)[nH]c2ccccc2c1=O	none (no result: Ecoli tolC)
COc1ccc2nc(NC(=O)C3CCN(S(=O)(=O)c4cccc5nsnc45)CC3)sc2c1	Pyk2 oligo antag -3.4
COCn1c(-c2ccc(OC)cc2)nc2ccccc21	none (no result: Ecoli tolC, PostGolgi ctrl, PostGolgi yeast)
NCCCCCc1nnc(SC/C=C/c2ccccc2)o1	none
Cc1ccc(-c2nc(NC(=O)CSc3nnnn3-c3ccccc3)ns2)cc1	PostGolgi ctrl 48
CCOC(=O)c1ccc(N=C2C(=S)N(c3ccc(C(=O)OCC)cc3)C(=N)N2/N=C/c2ccccc2)cc1	none (no result: Ecoli tolC, PostGolgi ctrl, PostGolgi yeast)
Cn1c(=O)c2c(nc(CN3CCN(C(=O)c4ccco4)CC3)n2CCCc2ccccc2)n(C)c1=O	PostGolgi ctrl 32 (no result: Pyk2 oligo antag)
COc1cc2c(cc1OC)C1(NCC2)C(=O)Nc2ccccc21 (stereo unspecified)	PostGolgi ctrl 48
O=C(NCc1ccccn1)c1cccc([N+](=O)[O-])c1	none (no result: Ecoli tolC, Candida biofilm)
CN(C)S(=O)(=O)N1CCN(S(=O)(=O)c2ccc3ccccc3c2)CC1	none (no result: Ecoli tolC)
COc1cc(S(=O)(=O)N2CCCCCC2)ccc1-n1cnnn1	none (no result: Ecoli tolC)
Cn1c(=O)oc2cc(S(=O)(=O)N3CCCC(C(=O)Nc4nccs4)C3)ccc21 (stereo unspecified)	none (no result: Ecoli tolC, Candida biofilm, Pyk2 oligo antag)
COC(=O)CN1C(=S)N(Cc2ccccc2)C(=O)C1CC(=O)Nc1ccc(Br)cc1 (stereo unspecified)	PostGolgi ctrl 79 (no result: Ecoli tolC, Candida biofilm)
O=C(NC1(C(=O)NC2CCCCC2)CCCCC1)c1ccccn1	PostGolgi ctrl 31.6 (no result: Ecoli tolC)
COc1cccc(C2NC(=O)NC(C)=C2C(=O)OCCSC)c1OC (stereo unspecified)	none (no result: PostGolgi ctrl, Candida biofilm, PostGolgi yeast)
CC1C(=O)C(C)C(c2ccc3c(c2)OCO3)NC1c1ccc2c(c1)OCO2 (stereo unspecified)	PostGolgi ctrl 35
CCOc1cc(/C=N/n2cnnc2)ccc1OC(=O)c1cccc([N+](=O)[O-])c1	PostGolgi ctrl 36 (no result: Ecoli tolC, Candida biofilm)
Cc1ccc(S(=O)(=O)/C(C#N)=C/c2c[nH]c3ccccc23)cc1	PostGolgi ctrl 68 (no result: Ecoli tolC, Candida biofilm)
Cc1ccc(S(=O)(=O)Cc2ccc(C(=O)N3CCCC3)o2)cc1	none (no result: Pyk2 oligo antag)
COc1ccc(OC)c(/C=N/N(C)c2ccccc2)c1	PostGolgi ctrl 32 (no result: Ecoli tolC)
COc1ccc(C(=O)CSc2nnc(-c3ccccn3)n2Cc2ccco2)cc1	PostGolgi ctrl 35
Cc1ccc(/C=N/n2cnc3sc(-c4ccccc4)cc3c2=O)o1	PostGolgi yeast 65 (no result: Ecoli tolC)
Cn1c(=O)c2c(nc(SCC(=O)NCc3ccc4c(c3)OCO4)n2Cc2ccc(F)cc2)n(C)c1=O	none (no result: Ecoli tolC, PostGolgi ctrl, PostGolgi yeast)
COC(=O)C1=C(N)Oc2cc(C)n(Cc3ccccc3)c(=O)c2C1c1ccccc1 (stereo unspecified)	Pyk2 oligo antag -3 (no result: Ecoli tolC)
CCOc1ccc2noc3c2c1C(=O)c1ccccc1-3	none (no result: Candida biofilm)
CCC1(C)Cc2ccccc2-c2nc(NCCO)n(-c3ccccc3)c(=O)c21 (stereo unspecified)	none (no result: PostGolgi ctrl, PostGolgi yeast)
NC(=S)n1[nH]c(-c2ccc([N+](=O)[O-])cc2)c(N=Nc2ccc(O)cc2)c1=O	Pyk2 oligo antag -3.6 (no result: Ecoli tolC)
CCOC(=O)COc1ccc(S(=O)(=O)N2CCN(C(=O)OCC)CC2)cc1	none
Cc1nc2c(C(=O)NCCC3=CCCCC3)c[nH]n2c(=O)c1Cl	Ecoli tolC 79 (no result: Candida biofilm)
C/C(CCC12CC3CC(CC(C3)C1)C2)=N\NC(N)=S	PostGolgi ctrl 44.8, PostGolgi yeast 85.9 (no result: Ecoli tolC)
COc1ccccc1N1CCN(C(=O)c2ccc(C(C)(C)C)cc2)CC1	PostGolgi ctrl 36
C(=N\Nc1nc2ccccc2s1)/c1ccco1	none (no result: Ecoli tolC, Candida biofilm)
COc1ccc2c(c1)c(=O)oc1cc(OCC(=O)NC3CCCCC3)ccc12	PostGolgi ctrl 93, PostGolgi yeast 81 (no result: Ecoli tolC)
CCOc1ccccc1N(CC(=O)NC1CCCC1)C(=O)CCC(=O)Nc1cc(C)on1	none (no result: Candida biofilm)
Cc1c(Cl)c(=O)oc2cc(OC(C)C)ccc12	none (no result: FAK blocker, Ecoli tolC, PostGolgi ctrl, Candida biofilm, PostGolgi yeast)
CCOc1ccc2nc(NC(=O)C3CCCN(S(=O)(=O)c4cccs4)C3)sc2c1 (stereo unspecified)	Ecoli tolC 63, PostGolgi ctrl 48, PostGolgi yeast 75
CN1C(=S)SC(/[N+]([O-])=C\c2ccc(Cl)cc2)C1(C)C (stereo unspecified)	none (no result: Ecoli tolC)
CC(C)Sc1nc(NCc2ccco2)c2c3c(sc2n1)COC(C)(C)C3	Ecoli tolC 65 (no result: FAK blocker)
COc1cc(OC)c(-c2nn3c(-c4ccco4)nnc3s2)cc1OC	PostGolgi ctrl 34
CC(C)c1nnc(NC(=O)C2CCCCC2)s1	none (no result: Pyk2 oligo antag)
CCc1nc(SCC(=O)N2CCN(c3ccccc3)CC2)c2c(=O)n(C)c(=O)n(C)c2n1	none (no result: FAK blocker, PostGolgi ctrl, Pyk2 oligo antag, PostGolgi yeast)
CS(=O)(=O)N(CC(=O)NC1CC2CCC1C2)c1cccc(C(F)(F)F)c1 (stereo unspecified)	PostGolgi ctrl 31
CCC(=O)Oc1ccc2c(C)c(Cl)c(=O)oc2c1	none
COc1ccc(-n2nnnc2SCC(=O)Nc2nnn(C)n2)cc1	none (no result: Ecoli tolC)
Cc1ccc(C2CC(c3ccccc3Cl)n3nc(N)nc3N2)cc1 (stereo unspecified)	PostGolgi ctrl 40.3 (no result: Pyk2 oligo antag)
CCc1nc(NCc2ccco2)c2oc3ccccc3c2n1	FAK blocker 23
Cc1ccc(NC(=O)c2ccccc2OCC(=O)c2ccccc2)cc1	none (no result: Ecoli tolC, Candida biofilm)
CC(=O)N1c2c(ccc3ccccc23)C(C)CC12CCCCC2 (stereo unspecified)	PostGolgi ctrl 38 (no result: Ecoli tolC)
CCOc1ccc(N=C2NC(=O)S/C2=C\c2ccc(N(C)C)cc2)cc1	PostGolgi ctrl 34.3 (no result: Ecoli tolC, Candida biofilm)
CCOc1ccc2c(c1)c(C(C)=O)c(C)n2-c1ccccc1	PostGolgi ctrl 41 (no result: Ecoli tolC)
O=C(NC1CCCCCCC1)c1ccccc1O	Ecoli tolC 83
CCOC(=O)C1C(=O)C=C(c2cccc(NS(C)(=O)=O)c2)CC1c1ccco1 (stereo unspecified)	none (no result: PostGolgi ctrl, PostGolgi yeast)
Cc1ccc(Nc2cc(C)nn2-c2nc(C)cc(C)n2)cc1	PostGolgi ctrl 39
CCc1cc2c(cc3c(=O)n(CC(=O)NCCCN(CC)CC)nc(CC)n32)s1	none (no result: Ecoli tolC)
Cc1nn(C(C)(C)C)c(OC(=O)c2ccc3c(c2)OCO3)c1Sc1ccccc1	none (no result: Ecoli tolC)
O=C(Nc1ccncc1)c1cccc(F)c1	PostGolgi ctrl 32

Source: PubChem (several laboratories)
